Folding enthalpy and Tm data for 38 sequences are collected here from the array DNA melting data of Ke et al. (doi:10.1101/2024.01.08.574731).

The nature of data set [1]: folding enthalpy; higher = less favourable; fluorescence melt of hairpins on a sequencing array, two-state fit. Particulars: sodium 0.088 M. The method, boiled down:
(§1)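 Melting temperature and folding enthalpy were derived from bootstrapped two-state fits. The fitted temperatures were raised by 9.35 °C to agree with UV melts, and four replicates were combined by inverse variance. The underlying data were Cy3 fluorescence images of library hairpins, with annealed Cy3 and quencher oligos, on a sequenced MiSeq flow cell in 50 mM Na-HEPES pH 8.0, 25 mM NaCl, taken in 2.5 °C steps up to 60 °C, normalised to pre-quench Cy3 and to control constructs.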

A short description of data set [2]: melting temperature; fluorescence melt of hairpins on a sequencing array, two-state fit, raised by 9.35 °C to match UV melts. Particulars: sodium 0.088 M. In short, it runs like this:
as §1

As for GATCGAACCCTCGATC ((((((....)))))), the folding enthalpy in data set [1] is -39.5 kcal/mol. Further, in data set [2], the Tm was found to be 50.2 °C.
Taken in the same sequence, the figures for GATCGAACCTTCGATC ((((((....)))))) were -40.7 kcal/mol and 53.5 °C.
Taken in the same sequence, the figures for GATCGAACGCTCGATC ((((((....)))))) were -40.4 kcal/mol and 50.7 °C.
The corresponding values for GATCGAACTGTCGATC ((((((....)))))) are -31.1 kcal/mol and 49.2 °C.
In the case of GATCGAAGGGTCGATC ((((((....)))))), in data set [1], the folding enthalpy is -31.6 kcal/mol. Moreover, the Tm in data set [2] came out at 50.6 °C.
Taken in the same sequence, the figures for GATCGAATAATCGATC ((((((....)))))) were -30.8 kcal/mol and 47.6 °C.
The corresponding values for GATCGAATACTCGATC ((((((....)))))) are -37.5 kcal/mol and 49.9 °C.
For the sequence GATCGAATCATCGATC ((((((....)))))), the folding enthalpy in data set [1] was -35.7 kcal/mol. Besides, in data set [2], the Tm came out at 51.9 °C.
The corresponding values for GATCGAATGATCGATC ((((((....)))))) are -19.6 kcal/mol and 51.7 °C.
Regarding GATCGAATGCTCGATC ((((((....)))))), the folding enthalpy in data set [1] is -49.6 kcal/mol. Besides, the Tm in data set [2] is 49.9 °C.
The corresponding values for GATCGAATGTTCGATC ((((((....)))))) are -42.5 kcal/mol and 52.5 °C.
Taken in the same sequence, the figures for GATCGACAAATCGATC ((((((....)))))) were -31.2 kcal/mol and 48.1 °C.
Taken in the same sequence, the figures for GATCGACAGGTCGATC ((((((....)))))) were -39.1 kcal/mol and 60.3 °C.
For GATCGACATTCGATC ((((((...)))))), the folding enthalpy in data set [1] was -36.1 kcal/mol. The Tm in data set [2] came to 49.9 °C.
Taken in the same sequence, the figures for GATCGACATTTCGATC ((((((....)))))) were -38.6 kcal/mol and 50.8 °C.
Taken in the same sequence, the figures for GATCGACCCATCGATC ((((((....)))))) were -44.4 kcal/mol and 51.5 °C.
The corresponding values for GATCGACCTGTCGATC ((((((....)))))) are -40.3 kcal/mol and 65 °C.
For the sequence GATCGACCTTTCGATC ((((((....)))))), the folding enthalpy in data set [1] is -42.9 kcal/mol. Besides, the Tm in data set [2] turned out to be 50.6 °C.
Consider GATCGACGAAAGTCCATC (((.(((....))).))), for which the folding enthalpy in data set [1] was -15.5 kcal/mol. Further, the Tm in data set [2] was found to be 30 °C.
The corresponding values for GATCGACGAAAGTCTATC (((.(((....))).))) are -26.8 kcal/mol and 37.1 °C.
Regarding GATCGACGAATCGATC ((((((....)))))), in data set [1], the folding enthalpy was -33.7 kcal/mol. For the same sequence, the Tm in data set [2] is 49 °C.
Turning to GATCGACGATTCGATC ((((((....)))))), in data set [1], the folding enthalpy is -37.1 kcal/mol. Also, the Tm in data set [2] is 49.4 °C.
Taken in the same sequence, the figures for GATCGACGCATCGATC ((((((....)))))) were -32.6 kcal/mol and 52.6 °C.
Taken in the same sequence, the figures for GATCGACGCCTCGATC ((((((....)))))) were -43.6 kcal/mol and 51.6 °C.
Taken in the same sequence, the figures for GATCGACGTTCGATC ((((((...)))))) were -40.8 kcal/mol and 50 °C.
In the case of GATCGACTCTCGATC ((((((...)))))), the folding enthalpy in data set [1] is -40.6 kcal/mol. Further, in data set [2], the Tm was 50.9 °C.
Taken in the same sequence, the figures for GATCGACTGATCGATC ((((((....)))))) were -30.5 kcal/mol and 50.9 °C.
Taken in the same sequence, the figures for GATCGACTTTTCGATC ((((((....)))))) were -35.1 kcal/mol and 51.6 °C.
For the sequence GATCGAGAATCGATC ((((((...)))))), in data set [1], the folding enthalpy is -39.8 kcal/mol. The Tm in data set [2] was 59.5 °C.
As to GATCGAGACTCGATC ((((((...)))))), in data set [1], the folding enthalpy is -37.1 kcal/mol. In data set [2], the Tm came to 52.9 °C.
For the sequence GATCGAGCATTCGATC ((((((....)))))), in data set [1], the folding enthalpy is -42.6 kcal/mol. Besides, the Tm in data set [2] worked out at 58.2 °C.
Taken in the same sequence, the figures for GATCGAGCCGTCGATC ((((((....)))))) were -34.8 kcal/mol and 54.4 °C.
On to GATCGAGCTCTCGATC ((((((....)))))), for which the folding enthalpy in data set [1] is -39.1 kcal/mol. Moreover, in data set [2], the Tm turned out to be 55.2 °C.
The corresponding values for GATCGAGGAAACTTGATC ((((.((....)).)))) are -28.7 kcal/mol and 44.3 °C.
For the sequence GATCGAGGGATCGATC ((((((....)))))), the folding enthalpy in data set [1] is -34.2 kcal/mol. The Tm in data set [2] was 53.4 °C.
The corresponding values for GATCGAGGGCTCGATC ((((((....)))))) are -46.3 kcal/mol and 53.5 °C.
Taken in the same sequence, the figures for GATCGAGGGTTCGATC ((((((....)))))) were -36.9 kcal/mol and 50.9 °C.
Taken in the same sequence, the figures for GATCGAGGTTTCGATC ((((((....)))))) were -44.7 kcal/mol and 53.2 °C.
